From PubChem
Sampled rows, rich in hits. Any-hit rate of the full collection: about 3.8%.
KCNQ1 pot: potentiators or activators of human KCNQ1 potassium channel | P51787 | CHO-K1 KCNQ1, thallium flux FluxOR fluorescence; stronger effect = higher value | B-score at 10 µM | 310,000 tested, 0.35% active;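 active = fluorescence ratio B-score, a plate-corrected score, at least three library SD, with initial intensity B-score within 5 SD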
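System: CHO-K1 cells stably expressing KCNQ1 / Medium: assay buffer for compound exposure, DMSO matched across wells / Reagent: thallium- and potassium-containing depolarizing buffer / Compound: one concentration, matched DMSO / Incubation: 20 min compound pretreatment at room temperature / Measured by: kinetic FluxOR fluorescence, 10 s baseline plus 110 s post-stimulus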
KCNQ1 block: blocks the human KCNQ1 potassium channel; P51787; CHO-K1 KCNQ1, FluxOR thallium flux fluorescence; stronger effect = higher value; B-score at 10 µM; 310,000 tested, 1.3% active;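 active = compounds whose thallium flux B-score, printed positive for inhibition, exceeds three library SD while starting fluorescence stays within three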;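 also: channel opened by potassium depolarization with thallium stimulus after 20 min compound exposure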
Kir21 inh: Kir2.1 (mouse) channel inhibition. AID 1672. HEK293-Kir2.1, FluxOR thallium flux fluorescence; stronger effect = lower value. B-score at 10 µM. P35561. 310,000 tested, 0.85% active;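 active = fluorescence ratio B-score at or below minus 3 SD of library scores, with starting-brightness B-score within 2 SD, cut at about -4.2 in these data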;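 also: channel flux triggered by added potassium and thallium sulfate stimulus; B-score of peak minus minimum fluorescence over baseline after thallium stimulus; more negative B-score means stronger Kir2.1 block with less thallium influx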
Target sequence (P35561 whole entry, looked up): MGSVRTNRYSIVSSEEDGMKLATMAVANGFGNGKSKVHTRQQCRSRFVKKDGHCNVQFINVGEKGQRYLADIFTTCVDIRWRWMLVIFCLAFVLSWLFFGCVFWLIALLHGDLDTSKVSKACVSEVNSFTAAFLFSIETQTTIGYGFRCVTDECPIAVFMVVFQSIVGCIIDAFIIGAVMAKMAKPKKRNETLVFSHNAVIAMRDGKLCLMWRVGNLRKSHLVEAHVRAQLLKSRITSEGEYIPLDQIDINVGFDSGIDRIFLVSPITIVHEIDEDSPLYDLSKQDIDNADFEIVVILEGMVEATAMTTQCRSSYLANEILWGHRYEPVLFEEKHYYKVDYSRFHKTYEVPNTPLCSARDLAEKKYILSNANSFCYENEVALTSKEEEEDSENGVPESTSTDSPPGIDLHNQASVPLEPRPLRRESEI
KCNK3 block: human KCNK3 channel inhibition, primary screen | O14649 | CHO-KCNK3 thallium flux, FluxOR fluorescence; stronger effect = lower value | B-score at 10 µM | 340,000 tested, 0.84% active | AID 602410;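 active = B-score under library mean minus 4 SD, starting fluorescence ratio at most library mean plus 5 SD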;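 also: more negative B-score means stronger inhibition of thallium flux through KCNK3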
KCNK9 inh: inhibitors of human KCNK9 two-pore domain potassium channel; B-score at 10 µM; HEK293 KCNK9, FluxOR thallium flux fluorescence; stronger effect = lower value; 310,000 tested, 1.2% active; AID 488922; Q9NPC2;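 active = ratio B-score over 3 SD below the library mean, with starting fluorescence within 5 SD of its mean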;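 also: negative B-score means less thallium flux so channel inhibition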
hERG protect: shields human hERG channel from block by proarrhythmic agents. AID 1511. 310,000 tested, 0.51% active. activation (rescue from dofetilide block), less the hit threshold, % at 10 µM. CHO-hERG, FluxOR thallium flux, dofetilide IC70 present;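 active = activation above the mean of controls blocked by dofetilide plus 5 SD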;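 also: thallium influx through hERG after potassium depolarization seen as dye fluorescence rise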
* hit, by the source's call.

What do the screens show for `O=C(O)Cn1c(-c2ccccn2)nc2ccccc21`?
KCNQ1 pot: inactive; KCNQ1 block: inactive; Kir21 inh: 0.7; KCNK3 block: inactive; KCNK9 inh: inactive; hERG protect: -5.2

Results for CC(Oc1ccc2ccc(=O)oc2c1)C(=O)NC1CC(C)(C)NC(C)(C)C1 (stereo not drawn) ?
KCNQ1 pot: inactive; KCNQ1 block: inactive; Kir21 inh: 0.94; KCNK3 block: inactive; KCNK9 inh: inactive; hERG protect: -9.9

Results for COC(=O)C1=C(COc2ccc(F)cc2)NC(=O)NC1c1ccc(C)cc1C (stereo not drawn) ?
KCNQ1 pot: inactive; KCNQ1 block: inactive; Kir21 inh: -0.71; KCNK3 block: inactive; KCNK9 inh: inactive; hERG protect: 7.4*

How did Fc1ccc2nc(Nc3nc4c(F)cc(F)cc4s3)sc2c1 do in these assays?
KCNQ1 pot: inactive; KCNQ1 block: inactive; Kir21 inh: 1.16; KCNK3 block: inactive; KCNK9 inh: inactive; hERG protect: 5.0*

What do the screens show for `COc1ccccc1/C=C/C(=O)OCC(=O)Nc1c(C)nn(-c2ccccc2)c1C`?
KCNK3 block: inactive

What do the screens show for `CCCCC(=O)N(Cc1ccc(F)cc1)C1CCS(=O)(=O)C1` (stereo not drawn)?
KCNQ1 pot: inactive; KCNQ1 block: inactive; Kir21 inh: 1.85; KCNK3 block: inactive; KCNK9 inh: inactive; hERG protect: -14.5

Results for CCC(C)C(=O)Nc1ccc(S(=O)(=O)N2CCCC2)cc1 (stereo not drawn) ?
KCNQ1 pot: inactive; KCNQ1 block: inactive; Kir21 inh: -0.14; KCNK3 block: inactive; KCNK9 inh: inactive; hERG protect: -4.6

Results for O=C(NC1CCCC1)c1cc(-c2ccc(Cl)cc2Cl)on1 ?
KCNQ1 pot: inactive; KCNQ1 block: inactive; Kir21 inh: -0.44; KCNK3 block: inactive; KCNK9 inh: inactive; hERG protect: -6.4

What do the screens show for `CN1/C(=C\C(=O)COc2ccc3c(c2)OCO3)C(C)(C)c2ccccc21`?
KCNQ1 pot: inactive; KCNQ1 block: inactive; Kir21 inh: -0.19; KCNK3 block: inactive; KCNK9 inh: -7.97*; hERG protect: -16.3

How did CCCCCOc1ccc(NC2=CC(=O)CCC2)cc1 do in these assays?
KCNQ1 pot: inactive; KCNQ1 block: inactive; Kir21 inh: 0.84; KCNK3 block: inactive; KCNK9 inh: inactive; hERG protect: -0.8

How did COc1cc(/C=C(\C(=O)O)c2ccc(S(=O)(=O)N3CCCC3)s2)ccc1OCCC(C)C do in these assays?
KCNK3 block: inactive

Results for CCn1cc(C(=O)NCC(OC)OC)c(=O)c2cc(S(=O)(=O)N3CCC(C)CC3)ccc21 ?
KCNQ1 pot: inactive; KCNQ1 block: 6*; Kir21 inh: 0.29; KCNK3 block: inactive; KCNK9 inh: inactive; hERG protect: -10.0

Results for CCOc1ccc(C2C(C#N)=C(N)SC(N)=C2C#N)cc1OC ?
KCNQ1 pot: inactive; KCNQ1 block: inactive; Kir21 inh: -0.83; KCNK9 inh: inactive; hERG protect: -9.2

How did Cc1ccc(/C=C/C(=O)C2C(=O)c3ccccc3C2=O)cc1 do in these assays?
KCNQ1 pot: 20*; KCNQ1 block: inactive; Kir21 inh: 0.8; KCNK3 block: inactive; KCNK9 inh: inactive; hERG protect: 24.8*

Results for COc1ccccc1/C=C/C(=O)N1CCN(S(=O)(=O)c2cc(C)ccc2C)CC1 ?
KCNK3 block: -8.78*

What do the screens show for `COCCN(CC(=O)Nc1cccc(C)c1C)C(=O)Cn1c(=O)cnc2ccccc21`?
KCNK3 block: inactive

How did Cc1cc(C)c(NC(=O)CCCN2CCN(C)CC2)c(C)c1 do in these assays?
KCNQ1 pot: inactive; KCNQ1 block: inactive; Kir21 inh: -2.02; KCNK3 block: inactive; KCNK9 inh: inactive; hERG protect: -2.6

How did O=C(c1sc2cc(Cl)ccc2c1Cl)N1CCN(CCc2ccccn2)CC1 do in these assays?
KCNQ1 pot: inactive; KCNQ1 block: inactive; Kir21 inh: 1.08; KCNK3 block: inactive; KCNK9 inh: inactive; hERG protect: -12.3

How did COc1ccc(C2CC(C)(c3ccc(OC)cc3)Nc3ccccc3N2)cc1 (stereo not drawn) do in these assays?
KCNQ1 pot: inactive; KCNQ1 block: inactive; Kir21 inh: 1.12; KCNK3 block: inactive; KCNK9 inh: inactive; hERG protect: -5.1

How did COC(=O)C1=C(C)NC(=O)/C1=C\c1cc(C)n(-c2cccc(C)c2)c1C do in these assays?
KCNQ1 pot: inactive; KCNQ1 block: 9*; Kir21 inh: 2.31; KCNK3 block: inactive; KCNK9 inh: inactive; hERG protect: -16.7

Results for O=C(CNC(=O)c1ccccc1F)N/N=C/c1cc(Br)ccc1OCc1ccccc1 ?
KCNQ1 pot: inactive; KCNQ1 block: inactive; Kir21 inh: -0.19; KCNK3 block: inactive; KCNK9 inh: -6.61*; hERG protect: -14.9

Results for C[C@@H]1CN(Cc2nc(-c3cnccn3)no2)C[C@H](C)O1 ?
KCNQ1 pot: inactive; KCNQ1 block: inactive; Kir21 inh: 0.21; KCNK3 block: inactive; KCNK9 inh: inactive; hERG protect: 7.4*

What do the screens show for `O=C(NC(=S)Nc1nc2ccc(F)cc2s1)c1ccco1`?
KCNQ1 pot: 47*; KCNQ1 block: inactive; Kir21 inh: 0.15; KCNK3 block: inactive; KCNK9 inh: inactive; hERG protect: 40.0*

What do the screens show for `CN(Cc1ccccc1)c1ncnc2c1cnn2-c1ccccc1`?
KCNQ1 pot: inactive; KCNQ1 block: inactive; Kir21 inh: -1.4; KCNK3 block: inactive; KCNK9 inh: inactive; hERG protect: -12.8

What do the screens show for `COc1ccc(OC)c(NC(=O)CN2CCc3ccccc3C2)c1`?
KCNQ1 pot: inactive; KCNQ1 block: inactive; Kir21 inh: 0.59; KCNK3 block: inactive; KCNK9 inh: inactive; hERG protect: -5.0

How did COc1ccc(NC(=S)Nc2ccccn2)c(OC)c1 do in these assays?
KCNQ1 pot: inactive; KCNQ1 block: inactive; Kir21 inh: -1.7; KCNK3 block: inactive; KCNK9 inh: inactive; hERG protect: 5.2*

What do the screens show for `CCCCN(C(=O)c1ccc2c(c1)OCO2)c1ccccc1`?
KCNQ1 pot: inactive; KCNQ1 block: inactive; Kir21 inh: -5.4*; KCNK3 block: inactive; KCNK9 inh: inactive; hERG protect: -11.0

How did Cc1ccc(Nc2nc(Nc3ccc(C)cc3)nc(SC3=NCCS3)n2)cc1 do in these assays?
KCNQ1 pot: inactive; KCNQ1 block: inactive; Kir21 inh: -0.14; KCNK3 block: inactive; KCNK9 inh: inactive; hERG protect: -7.8

How did O=[N+]([O-])c1ccc2oc(C(O)c3cccc(Cl)c3)cc2c1 (stereo not drawn) do in these assays?
KCNQ1 pot: inactive; KCNQ1 block: 9*; Kir21 inh: 0.03; KCNK3 block: inactive; KCNK9 inh: inactive; hERG protect: -15.9
